In ChEMBL document CHEMBL1131011, “Pharmacophores incorporating numerous excluded volumes defined by X-ray crystallographic structure in three-dimensional database searching: application to the thyroid hormone receptor” (J Med Chem, 1998) one finds IC50 data, which are given here for nine compounds.

The target of one assay is T1, Thyroid hormone receptor alpha (Homo sapiens, UniProt P10827).
T1 sequence (P10827 whole entry): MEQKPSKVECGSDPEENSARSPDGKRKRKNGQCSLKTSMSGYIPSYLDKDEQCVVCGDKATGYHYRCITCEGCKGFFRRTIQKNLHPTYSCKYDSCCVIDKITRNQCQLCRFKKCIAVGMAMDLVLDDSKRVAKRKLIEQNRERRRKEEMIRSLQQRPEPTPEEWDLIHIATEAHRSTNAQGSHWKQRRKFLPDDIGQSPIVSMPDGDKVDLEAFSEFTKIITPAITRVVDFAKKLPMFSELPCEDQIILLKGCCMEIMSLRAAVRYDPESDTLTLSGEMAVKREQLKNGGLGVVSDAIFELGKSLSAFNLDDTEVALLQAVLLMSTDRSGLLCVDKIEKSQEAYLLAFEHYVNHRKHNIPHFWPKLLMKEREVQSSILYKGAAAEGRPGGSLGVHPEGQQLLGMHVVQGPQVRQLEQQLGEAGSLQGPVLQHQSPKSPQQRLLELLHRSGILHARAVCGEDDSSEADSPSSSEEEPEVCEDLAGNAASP
The assay is described as follows: Inhibitory activity expressed as concentration required to inhibit the binding of [125I]T3 to human thyroid hormone-alpha; NA =Inactive. In a few lines: (§1)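 hTHR from nuclear extracts of baculovirus-infected sf-9 cells, 20 pM final, with [125I]T3 at 200 pM final. Compounds serially diluted in DMSO. Buffer: 400 mM KCl, K phosphate, 1 mM MgCl2, 0.5 mM EDTA, 8.7% glycerol, 6 mM monothioglycerol, 0.5% reticulocyte lysate; 18–20 h, 4 °C. Bound and free separated on Sephadex G-25, gamma-counted. IC50 from competition curve, second of two titrations.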
Take `Cn1c(Cc2nn(C)c(=O)c3ccccc23)ccc1SCc1ccc(Cl)cc1Cl`: the IC50 entry is “Not Active”.
The same measure, in the same setting: the result for `N=C(c1ccc(Cl)cc1)N(N)S(=O)(=O)c1cc(Cl)c(Oc2ccc([N+](=O)[O-])cc2)c(Cl)c1` reads “Not Active”; that for `N=C(c1ccc(Cl)cc1)N(N)S(=O)(=O)c1cc(Cl)c(Oc2ccc([N+](=O)[O-])cc2Cl)c(Cl)c1`, “Not Active”.
The same measure, in the same setting: the result for `N=C(c1cccnc1)N(N)S(=O)(=O)c1cc(Cl)c(Oc2ccc([N+](=O)[O-])cc2Cl)c(Cl)c1` reads “Not Active”.

For a further assay, the target named is T1, Thyroid hormone receptor alpha. The assay is described as follows: Inhibitory activity expressed as concentration required to inhibit the binding of [125I]T3 to human thyroid hormone-alpha. In a few lines: as §1
Regarding `O=C(Nc1ccc(Cc2ccc(NC(=O)c3cccc([N+](=O)[O-])c3)cc2)cc1)c1cccc([N+](=O)[O-])c1`, the IC50 came to 18.1 µM. That is a double-digit micromolar value.
In the case of `N=C(CCl)N(N)S(=O)(=O)c1cc(Cl)c(Oc2ccc([N+](=O)[O-])cc2Cl)c(Cl)c1`, the IC50 came to 1.8 µM.
On the same count and under the same terms, the result for `N=C(c1ccccn1)N(N)S(=O)(=O)c1cc(Cl)c(Oc2ccc([N+](=O)[O-])cc2Cl)c(Cl)c1` reads 39 µM; that for `[NH-]C(c1cc(Cl)cc(Cl)c1)=[N+](N)S(=O)(=O)c1cc(Cl)c(Oc2ccc([N+](=O)[O-])cc2Cl)c(Cl)c1`, 0.93 µM.
`Cn1c(Cc2nn(C)c(=O)c3ccccc23)ccc1SCC(=O)c1ccc(Cl)cc1Cl`: the IC50 turned out to be 69 µM.

In general, IC50 refers to the concentration that inhibits the measured activity by half.
